The source made the active and inactive calls. The calls are words filed in the database; no cut-off is given here.
Key:
U-87 MG [1] = test: Effect on PDI expression in human U87MG cells at 20 uM measured after 24 hrs by Western blot analysis; type: functional, cell-based; details: U-87MG ATCC
[2] = target: T1, Protein disulfide-isomerase (Homo sapiens, UniProt P07237); test: Binding affinity to recombinant human N-terminal His-tagged PDI expressed in Escherichia coli BL21 (DE3) pLysS assessed as change in melting temperature at 100 uM by ROX dye based thermal shift assay
Method in brief: (§1)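 Purified wild-type, C53S/C397S or H256A PDI at 0.5 mg/mL in 50 mM Tris, pH 7.0, with or without 100 μM compound, was mixed with ROX dye in a 20 µL well. DMSO (5% in buffer) was the control. Samples were heated 25–99 °C at 1 °C/min, and the Boltzmann melting temperature shift versus DMSO was reported. Mean ± SD of three experiments.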
Target sequence in this assay (P07237 18-508 limits assumed): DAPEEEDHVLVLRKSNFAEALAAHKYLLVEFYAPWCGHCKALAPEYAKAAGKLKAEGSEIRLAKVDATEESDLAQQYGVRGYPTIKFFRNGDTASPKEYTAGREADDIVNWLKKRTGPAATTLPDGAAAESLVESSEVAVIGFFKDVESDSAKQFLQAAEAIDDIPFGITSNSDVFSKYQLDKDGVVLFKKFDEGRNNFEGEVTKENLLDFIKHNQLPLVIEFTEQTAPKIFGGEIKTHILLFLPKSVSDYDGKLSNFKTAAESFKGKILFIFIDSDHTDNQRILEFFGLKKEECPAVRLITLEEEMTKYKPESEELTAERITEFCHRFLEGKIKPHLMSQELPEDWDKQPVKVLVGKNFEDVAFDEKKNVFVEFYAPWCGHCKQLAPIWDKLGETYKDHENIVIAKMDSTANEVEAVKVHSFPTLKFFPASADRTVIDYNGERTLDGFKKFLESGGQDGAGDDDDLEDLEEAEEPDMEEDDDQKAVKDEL

[3] = target: Eukaryotic translation initiation factor 2 subunit 1 (Homo sapiens) (UniProt P05198); test: Induction of EIF2alpha phosphorylation in human A172 cells at 20 uM measured after 2 hrs by Western blot analysis; type: cell-based
Sequence of Eukaryotic translation initiation factor 2 subunit 1 (Homo sapiens) (P05198 whole entry): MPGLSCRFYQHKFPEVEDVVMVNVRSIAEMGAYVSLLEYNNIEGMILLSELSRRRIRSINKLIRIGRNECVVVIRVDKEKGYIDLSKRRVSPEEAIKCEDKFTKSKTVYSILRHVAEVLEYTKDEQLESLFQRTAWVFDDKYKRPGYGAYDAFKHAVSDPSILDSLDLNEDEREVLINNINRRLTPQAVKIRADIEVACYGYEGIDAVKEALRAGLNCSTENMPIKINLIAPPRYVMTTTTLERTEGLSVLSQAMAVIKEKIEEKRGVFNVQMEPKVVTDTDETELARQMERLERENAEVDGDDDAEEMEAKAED

HFF-1 = test: Cytotoxicity against HFF1 cells assessed as inhibition of cell growth measured after 72 hrs by MTT assay; type: cell-based; details: Homo sapiens, HFF-1, 72 h
Method in brief: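 Cells grown as monolayers at 37 °C, 5% CO2, seeded and left overnight, then exposed to drug or vehicle for 72 h. MTT (20 μL of 3 mg/mL) added for 4 h, supernatant removed, formazan dissolved in DMSO, absorbance read at 570 nm. IC50 from nonlinear regression of log concentration–response curves; at least three independent experiments.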

A 172 [4] = test: Induction of endoplasmic reticulum stress in human A172 cells assessed as increase in GRP78 expression at 20 uM measured after 24 hrs by Western blot analysis; type: functional, cell-based
U-87 MG [5] = test: Effect on MMP2 expression in human U87MG cells at 10 uM measured after 24 hrs by Western blot analysis; type: functional, cell-based; details: U-87MG ATCC
U-87 MG [6] = test: Down regulation of MMP9 expression in human U87MG cells at 10 uM measured after 24 hrs by Western blot analysis; type: functional, cell-based; details: U-87MG ATCC
A 172 [7] = test: Antimigratory activity against human A172 cells at 30 uM measured after 4 hrs by Giemsa staining based transwell migration assay; type: functional, cell-based
Method in brief: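 A172 cells (1 x 10^5) were treated with compound and seeded into inserts with 8.0 μm PET membrane in serum-free medium. DMEM with 10% FBS was in the lower well; wells without FBS served as control. After 4 h, migrated cells were Giemsa-stained and imaged at 10X, 5 fields per well.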

[8] = Therapeutic ratio of IC50 for HFF1 cells to IC50 for human NU04 cells
Method in brief: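 Ratio of two growth-inhibition IC50s, HFF-1 normal human fibroblasts over NU04 glioma cells. Cells were grown as monolayers at 37 °C in 5% CO2, with NU04 seeded at 4000 cells/well. After overnight attachment, cells were exposed to compound or vehicle for 72 h. MTT (3 mg/mL) was added for 4 h, and formazan dissolved in DMSO was read at 570 nm. IC50s came from nonlinear regression of log concentration-response curves, with at least three independent experiments.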

A 172 [9] = test: Antimigratory activity against human A172 cells assessed as reduction in cell migration towards wound area at 10 uM measured after 24 hrs by Giemsa staining based microscopic analysis; type: functional
Method in brief: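 A172 cells plated at 50,000 cells/well, incubated overnight at 37 °C, 5% CO2, then held 24 h in serum-free DMEM. A scratch was made, compounds were added, and cells grew 24 h until DMSO-control wells closed. Cells were Giemsa-stained and imaged at 10X.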

A 172 [10] = test: Effect on PDI expression in human A172 cells at 20 uM measured after 24 hrs by Western blot analysis; type: functional, cell-based
[11] = target: Focal adhesion kinase 1 (Homo sapiens) (UniProt Q05397); test: Effect on FAK phosphorylation in human U87MG cells at 10 uM measured after 24 hrs by Western blot analysis; type: cell-based
Sequence of Focal adhesion kinase 1 (Homo sapiens) (Q05397 2-1052 limits assumed): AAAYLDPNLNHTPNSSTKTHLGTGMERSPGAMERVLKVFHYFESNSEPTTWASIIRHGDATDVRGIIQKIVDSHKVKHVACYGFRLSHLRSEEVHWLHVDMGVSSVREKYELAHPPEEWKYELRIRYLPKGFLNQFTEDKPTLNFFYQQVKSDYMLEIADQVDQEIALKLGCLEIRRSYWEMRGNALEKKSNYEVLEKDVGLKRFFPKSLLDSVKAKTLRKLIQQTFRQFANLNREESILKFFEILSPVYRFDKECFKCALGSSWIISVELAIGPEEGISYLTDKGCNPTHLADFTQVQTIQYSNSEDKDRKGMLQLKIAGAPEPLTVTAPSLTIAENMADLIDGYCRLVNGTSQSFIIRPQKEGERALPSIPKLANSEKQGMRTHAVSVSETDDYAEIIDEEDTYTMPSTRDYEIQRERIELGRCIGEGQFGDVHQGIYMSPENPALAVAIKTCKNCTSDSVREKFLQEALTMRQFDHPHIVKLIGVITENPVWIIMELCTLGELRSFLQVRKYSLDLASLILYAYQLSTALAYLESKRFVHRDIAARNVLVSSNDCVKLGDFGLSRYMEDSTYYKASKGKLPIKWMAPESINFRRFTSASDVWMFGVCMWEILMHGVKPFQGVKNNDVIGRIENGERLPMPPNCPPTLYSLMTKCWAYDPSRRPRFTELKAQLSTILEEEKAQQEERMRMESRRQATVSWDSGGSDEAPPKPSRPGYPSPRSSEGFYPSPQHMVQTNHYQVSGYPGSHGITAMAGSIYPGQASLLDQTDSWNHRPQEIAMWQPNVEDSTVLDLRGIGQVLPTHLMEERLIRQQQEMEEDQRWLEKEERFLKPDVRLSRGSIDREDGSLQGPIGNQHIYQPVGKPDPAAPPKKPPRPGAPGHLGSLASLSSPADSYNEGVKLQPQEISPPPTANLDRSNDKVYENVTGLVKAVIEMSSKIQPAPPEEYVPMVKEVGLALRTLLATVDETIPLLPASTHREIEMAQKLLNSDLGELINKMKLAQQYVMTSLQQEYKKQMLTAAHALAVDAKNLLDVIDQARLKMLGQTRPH

[12] = target: T1, Protein disulfide-isomerase; test: Inhibition of recombinant human N-terminal His-tagged PDI expressed in Escherichia coli BL21 (DE3) pLysS assessed as reduction in enzyme-mediated bovine insulin aggregation
Target sequence in this assay (P07237 whole entry): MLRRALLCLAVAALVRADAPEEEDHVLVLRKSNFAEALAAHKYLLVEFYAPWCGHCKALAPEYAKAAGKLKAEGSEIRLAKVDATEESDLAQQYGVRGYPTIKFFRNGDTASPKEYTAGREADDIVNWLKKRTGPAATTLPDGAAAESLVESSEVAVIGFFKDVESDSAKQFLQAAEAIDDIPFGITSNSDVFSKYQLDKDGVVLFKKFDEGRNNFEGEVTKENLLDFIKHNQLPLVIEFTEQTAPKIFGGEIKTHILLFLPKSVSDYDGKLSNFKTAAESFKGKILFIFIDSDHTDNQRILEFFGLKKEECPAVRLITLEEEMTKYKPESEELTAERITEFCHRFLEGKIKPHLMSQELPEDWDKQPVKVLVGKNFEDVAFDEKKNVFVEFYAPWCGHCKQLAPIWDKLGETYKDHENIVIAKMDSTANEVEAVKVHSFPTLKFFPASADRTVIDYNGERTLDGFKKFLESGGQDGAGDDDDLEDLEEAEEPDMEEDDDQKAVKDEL

A 172 [13] = test: Cytotoxicity against human A172 cells assessed as inhibition of cell growth measured after 72 hrs by MTT assay; type: functional, cell-based; details: Homo sapiens, A 172, 72 h; read-out: IC50
Method in brief: (§2)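 A172 and NU04 cells were seeded at 4000 cells/well and U87MG at 5000 cells/well, incubated overnight at 37 °C, 5% CO2, then exposed to compound or vehicle for 72 h. MTT (3 mg/mL) was added for 4 h, formazan was dissolved in DMSO, and absorbance was read at 570 nm. IC50 came from nonlinear regression; mean ± SD of at least three experiments.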

[14] = Cytotoxicity against human NU04 cells assessed as inhibition of cell growth measured after 72 hrs by MTT assay; type: functional, cell-based; details: Homo sapiens, 72 h; read-out: IC50; method in brief: as §2
[15] = target: Eukaryotic translation initiation factor 2 subunit 1 (Homo sapiens) (UniProt P05198); test: Induction of EIF2alpha phosphorylation in human U87MG cells at 20 uM measured after 2 hrs by Western blot analysis; type: cell-based
Method in brief: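 eIF2α phosphorylation in U87MG cells after 2 h with 1 µM PACMA31 or 20 µM analogues; tunicamycin 10 µg/mL as comparator. Lysates (Tris/NaCl/Triton/SDS, sonicated) quantified by BCA; 30 µg protein separated on 10% gels, blotted to PVDF, probed for phospho-eIF2α, detected by fluorescence.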

[16] = target: T1, Protein disulfide-isomerase; test: Inhibition of recombinant human N-terminal His-tagged PDI expressed in Escherichia coli BL21 (DE3) pLysS at 100 uM measured after 1 hr by ANS dye based fluorescence spectra analysis
Method in brief: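 ANS spectral scan: PDI incubated with 100 μM compounds or matching DMSO in TBS for 1 h at 37 °C. ANS then added and incubated 20 min at 25 °C in the dark. Fluorescence spectrum recorded with excitation 370 nm, emission 400–700 nm.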
Target sequence in this assay (P07237 18-508 limits assumed): as the sequence (P07237 18-508 limits assumed) above

[17] = target: T1, Protein disulfide-isomerase; test: Binding affinity to recombinant human N-terminal His-tagged PDI expressed in Escherichia coli BL21 (DE3) pLysS by isothermal titration calorimetry
Target sequence in this assay (P07237 whole entry): as the sequence (P07237 whole entry) above

[18] = target: T1, Protein disulfide-isomerase; test: Inhibition of recombinant human N-terminal His-tagged PDI expressed in Escherichia coli BL21 (DE3) pLysS assessed as reduction in enzyme-mediated bovine insulin aggregation at 40 uM measured after 1 hr in presence of 5 mM NAC
Method in brief: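 Compounds pretreated with NAC for 30 min at 37 °C, then added to the insulin reductase assay at final 40 μM compound with 0, 1, 2 or 5 mM NAC. The assay uses 0.4 μM PDI preincubated 1 h at 37 °C, then DTT and bovine insulin, read at 620 nm, with % activity at 80 min.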
Target sequence in this assay (P07237 18-508 limits assumed): as the sequence (P07237 18-508 limits assumed) above

[19] = test system: Protein disulfide-isomerase (Homo sapiens), P07237 [H256A]; test: Binding affinity to recombinant human N-terminal His-tagged PDI H256A mutant expressed in Escherichia coli BL21 (DE3) pLysS assessed as change in melting temperature at 100 uM by ROX dye based thermal shift assay; method in brief: as §1
Sequence of Protein disulfide-isomerase (Homo sapiens), P07237 [H256A] (P07237 whole entry H256A): as the sequence (P07237 whole entry) above, with H256A counted along it

[20] = target: T1, Protein disulfide-isomerase; test: Binding affinity to recombinant human N-terminal His-tagged PDI expressed in Escherichia coli BL21 (DE3) pLysS assessed as increase in melting temperature by ROX dye based thermal shift assay; method in brief: as §1
Target sequence in this assay (P07237 18-508 limits assumed): as the sequence (P07237 18-508 limits assumed) above

Compound	Activity (U-87 MG [1])	ΔTm [2]	Activity [3]	IC50 (HFF-1)	Activity (A 172 [4])	Activity (U-87 MG [5])	Activity (U-87 MG [6])	Activity (A 172 [7])	Ratio IC50 [8]	Activity (A 172 [9])	Activity (A 172 [10])	Activity [11]	IC50 [12]	IC50 (A 172 [13])	IC50 [14]	Activity [15]	inhibition [16]	inhibition [18]	Activity [19]	Activity [20]	also measured
CCCCCN(CCCCC)S(=O)(=O)c1ccc(C(=O)/C=C/c2cccc(C#N)c2)cc1	inactive	0.52 °C	Active	3.4 µM	Active	inactive	Active	Active	0.67	Active	inactive	inactive	0.16 µM	9 µM	5 µM	Active	–	–	–	–	–
COC(=O)c1cccc(/C=C/C(=O)c2cccc(O)c2)c1	inactive	1.86 °C	Active	17.4 µM	Active	inactive	–	–	0.77	Active	inactive	inactive	0.12 µM	19.5 µM	22.7 µM	Active	Active	inactive	Active	Dose-dependent effect	Kd [17]: Nd(Insoluble)
N#Cc1cccc(/C=C/C(=O)c2ccc(O)cc2)c1	inactive	2.85 °C	Active	91.2 µM	Active	inactive	–	Active	5.8	Active	inactive	inactive	–	16.8 µM	15.7 µM	Active	Active	Active	inactive	–	Kd ([17]; read-out: Kd): 9.1 µM
O=C(/C=C/c1ccc(-c2cccnc2)cc1)c1cccc(O)c1	inactive	2.83 °C	Active	22.5 µM	Active	inactive	Active	–	4.57	Active	inactive	inactive	0.35 µM	11 µM	4.9 µM	Active	Active	Active	Active	Dose-dependent effect	–
CCCCCN(CCCCC)S(=O)(=O)c1ccc(C(=O)/C=C/c2cccc(O)c2)cc1	inactive	3.58 °C	Active	29.2 µM	Active	inactive	Active	Active	3.85	Active	inactive	inactive	0.81 µM	11.3 µM	7.6 µM	Active	Active	inactive	Active	Dose-dependent effect	Kd [17]: Nd(Insoluble)
